We go through 96 compounds from ChEMBL document CHEMBL4513216, “Probing the Open Global Health Chemical Diversity Library for Multistage-Active Starting Points for Next-Generation Antimalarials” (ACS Infect Dis, 2020).

This data set can be described thus: Toxicity liver stage against HepG2, at 10uM. The class given is cell-based. Further details: test concentration 10 uM, cell line HepG2-A16-CD81EGFP. As to conditions: human, HepG2-A16-CD81EGFP cells; read-out: INHIBITION
In a few lines: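 Uninfected HepG2-A16-CD81EGFP cells, 3 × 10^3 per well, 1536-well, plated on prespotted compound at 10 μM final, parasite-free screening media added to match infected plates; puromycin 10 μM positive, DMSO 0.5% negative; run in parallel with 48 h PbLuc assay at 37 °C, 5% CO2; viability by CellTiter-Glo luminescence, normalized to controls.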
For the compound `O=S(=O)(CCCN1CCCC1Cn1cccn1)c1ccccc1` (stereo unspecified), the cytotoxicity at 10 µM is -5.18%.
For the compound `c1ccc(OC2CCCC2)c(CNC2CCc3ncnn3C2)c1` (stereo unspecified), the cytotoxicity at 10 µM is -5.43%.
On to `O=C1CCCN1Cc1nnn2c1CN(c1ncccn1)CCC2`, for which the cytotoxicity at 10 µM is -0.0499%.
Regarding `CCN(C)CC(=O)N1CCc2nc(NC)nc(C(=O)N3CCCC3)c2C1`, the cytotoxicity at 10 µM is -120%.
On to `CCOCc1nc2c(c(NCc3cc(C)on3)n1)CCN(C(C)=O)CC2`, for which the cytotoxicity at 10 µM came out at 2.24%.
Turning to `O=C1COC2(CCN(C(=O)[C@H]3CCCO3)CC2)CN1Cc1ccccn1`, the cytotoxicity at 10 µM was -0.524%.
Consider `CC(=O)N1CCCN(C(=O)NCCOc2ccc3c(c2)CCC3)CC1`, for which the cytotoxicity at 10 µM was -1.84%.
For the compound `CCN(Cc1cccc(F)c1)S(=O)(=O)N1CCOCC1`, the cytotoxicity at 10 µM is -1.71%.
Turning to `COc1cccc2cc(CNC(=O)N3CCCC(O)C3)oc12` (stereo unspecified), the cytotoxicity at 10 µM was -8.8%.
`O=C(CCc1cc2n(n1)CCCN(Cc1ccccc1F)C2)NC1CC1`: the cytotoxicity at 10 µM is -12.8%.
`Cc1occc1CNC(=O)C1CCCN1C(=O)C1CC1` (stereo unspecified): the cytotoxicity at 10 µM is 7.98%.
Regarding `CC(C)C1CN(S(=O)(=O)N2CCCC2)CCCN1Cc1ccc(F)cc1` (stereo unspecified), the cytotoxicity at 10 µM amounted to 7.2%.
With `COCCC(=O)N1CCCC1c1nc(O)cc(-c2ccccn2)n1` (stereo unspecified), the cytotoxicity at 10 µM is -5.86%.
`COCc1cc(C[C@@H]2CC[C@H](O)[C@@H](CN(CC(C)C)CC(C)C)O2)no1`: the cytotoxicity at 10 µM worked out at 0.169%.
Regarding `Cc1ccoc1C1=NNC(=CN2CCOC(Cn3cccn3)C2)O1` (stereo unspecified), the cytotoxicity at 10 µM was -7.69%.
To `COC[C@@]12CCO[C@@H]1CCN(Cc1sccc1C)C2` belongs -109%; to `CC(C)Cc1noc(CN2CCCC2c2noc(C3CC3)n2)n1` (stereo unspecified), -12.9%; to `CC(C)c1nnc2n1CCN(Cc1nc(-c3ccoc3)no1)C2`, -3.69%.
For the compound `COc1ccc(C2(NCc3c(C)nc4c(C)cccn34)CCCC2)cc1`, the cytotoxicity at 10 µM worked out at 3.79%.
The same measure for `Cc1cc(=O)n2ncnc2n1CC(O)c1ccccc1Cl` (stereo unspecified): 1.67%; for `O=C(Cc1ccccn1)N1CCN(CC2CC2)c2ncccc2C1`: 1.34%.
`Cc1oc(C(=O)O)cc1S(=O)(=O)Nc1cccc(Cl)c1F`: the cytotoxicity at 10 µM is -5.99%.
The same measure for `Cc1cc(C)n(C2CCN(c3ncnc4sc5c(c34)CCNC5)C2)n1` (stereo unspecified): 17.3%.
To `CC(CNS(N)(=O)=O)c1ccc(F)c(F)c1` (stereo unspecified) belongs -12.1%.
To `CSCc1noc(CN2CCC3(CC2)CC(=O)N(CC(C)C)C3)n1` belongs -0.0813%; to `CCSc1ncccc1C(=O)NCc1ccc(N(C)C)cc1`, 4.36%; to `c1ccc(N2CCC(NCCc3ccc(-n4cccn4)cc3)CC2)nc1`, 21.1%.
Consider `CN(C)C(=O)N1CCN(C(=O)Nc2nc(-c3ccccc3)ns2)CC1`, for which the cytotoxicity at 10 µM was -136%.
Consider `Cc1ncsc1C(=O)NCCn1nc2ccccn2c1=O`, for which the cytotoxicity at 10 µM is 0.00307%.
As for `CCCc1noc(C(C)N2CCN(CCn3ccccc3=O)CC2)n1` (stereo unspecified), the cytotoxicity at 10 µM amounted to 5.6%.
Consider `CC(=O)NC(C)C(=O)NCc1ccc(N2CCNC(=O)C2)cc1` (stereo unspecified), for which the cytotoxicity at 10 µM was found to be 2.03%.
As for `Cc1cc(N(C)C)nc(N2CCn3c(nnc3C(C)C)C2)n1`, the cytotoxicity at 10 µM is 19%.
To `CCc1cc(C(=O)N[C@H]2CN(CCS(C)(=O)=O)C[C@@H]2C2CC2)[nH]n1` belongs 3.91%.
In the case of `CCN(Cc1ccoc1)C(=O)c1ccc(C)c(S(N)(=O)=O)c1`, the cytotoxicity at 10 µM was -4.63%.
To `CC(=O)N1CCC(C(=O)NCCN2CCCC(C)C2)CC1` (stereo unspecified) belongs 10.7%.
Regarding `O=S(=O)(N1CCOCC1)N1CCOC(CCCc2ccccc2)C1` (stereo unspecified), the cytotoxicity at 10 µM was -8.79%.
On to `OC1(CNCc2ccc(F)c(C(F)(F)F)c2)CCOC1` (stereo unspecified), for which the cytotoxicity at 10 µM worked out at 9.21%.
To `CN(C)C(=O)N1C[C@H]2CC[C@@H](C1)N(C/C=C/c1ccc(F)cc1)C2` belongs -0.545%.
For `Cc1nc(C2CCCN(C(=O)c3cc(C)sc3C)C2)no1` (stereo unspecified), the cytotoxicity at 10 µM stood at 6.86%.
`c1c2c(nn1CC1CC1)C(CNC1CCOCC1)OCC2` (stereo unspecified): the cytotoxicity at 10 µM was 7.43%.
Consider `COc1cc(CNC(C)Cn2ccnc2)cc2c1OCCO2` (stereo unspecified), for which the cytotoxicity at 10 µM is -94.1%.
As to `CCc1[nH]c2ccc(CNc3cncc(C(=O)N(C)C)n3)cc2c1C`, the cytotoxicity at 10 µM stood at 7.59%.
On to `Cc1c(CN2CCc3[nH]cnc3C2C(=O)O)[nH]c2ccc(F)cc12` (stereo unspecified), for which the cytotoxicity at 10 µM is -4.23%.
For the compound `CN1C(Cn2cccn2)C[C@@H]2CN(Cc3cccnc3)CC[C@@H]21` (stereo partly specified), the cytotoxicity at 10 µM was 8.01%.
In the case of `COc1ccccc1C(C)NC(=O)N1CCC(n2cncn2)CC1` (stereo unspecified), the cytotoxicity at 10 µM stood at 2.85%.
As for `COc1ccccc1CNC(=O)c1[nH]ncc1Cl`, the cytotoxicity at 10 µM was 1.72%.
To `COc1ccccc1CN1CC[C@H](c2nnc(-c3cncn3C)o2)C1` belongs 8.33%; to `CC(Cn1cccn1)NC(=O)Nc1ccc(N2CCCCC2)nc1` (stereo unspecified), -4.39%; to `CC(C)C1CCCN1C(=O)Nc1ccc(=O)n(C)c1` (stereo unspecified), 0.581%.
To `CCc1cnc(N2CCOC(CCOC)C2)nc1` (stereo unspecified) belongs -3.88%; to `Cc1ccc(S(=O)(=O)N2CCc3ccc(F)cc32)cc1C(=O)O`, -19.4%.
On to `O=C(CO)N1CCCn2nnc(Cn3cccn3)c2C1`, for which the cytotoxicity at 10 µM worked out at 6.59%.
To `COc1cccc(C2CC(=O)Nc3c2c(=O)n(C)c2ncnn32)c1` (stereo unspecified) belongs -0.549%.
Consider `Fc1cccnc1O[C@@H]1CC[C@H]2[C@H]1OCCN2Cc1nccs1`, for which the cytotoxicity at 10 µM came out at 4.93%.
As to `COc1ccccc1C1CCCN1CC(=O)N1CCC(C(N)=O)CC1` (stereo unspecified), the cytotoxicity at 10 µM was -24.8%.
On to `Fc1cnc(N2CC[C@@H](N3CCOCC3)[C@@H]2Cc2ccncc2)nc1`, for which the cytotoxicity at 10 µM was determined as 0.81%.
`CNC(=O)CC1COCCN1C(=O)C1(c2ccc(Cl)cc2)CCC1` (stereo unspecified): the cytotoxicity at 10 µM stood at 5.33%.
As for `N#Cc1ccc(N2CCC3(CCC(=O)N3Cc3ccncc3)CC2)nc1`, the cytotoxicity at 10 µM was -109%.
Regarding `CCc1nc(C)c(CN2CCOC(CCCC(C)C)C2)[nH]1` (stereo unspecified), the cytotoxicity at 10 µM was -20%.
In the case of `CNCC(=O)N1CCCC1c1cncc(Oc2ccc(F)cc2)n1` (stereo unspecified), the cytotoxicity at 10 µM is -6.44%.
The same measure for `CCOCc1ncn2c1CN(S(=O)(=O)c1ccc(C)cc1)CC2`: -0.602%; for `O=C(c1ccc[nH]1)N1CCn2cc(Cn3cncn3)nc2C1`: -2.65%.
On to `Cc1cccc2cc(CN3CCCN4CCC[C@H]4C3)c(=O)[nH]c12`, for which the cytotoxicity at 10 µM came out at 2.67%.
The same measure for `O=C(NC1(c2nnn(Cc3ccncc3)n2)CCCC1)c1ccccc1`: 21%; for `CCOCc1ccc(NC(=O)N2CCOC3(CCC3)C2)cc1`: 4.29%.
On to `CN(C)C(=O)CS(=O)(=O)Cc1cc(Cl)c2c(c1)OCO2`, for which the cytotoxicity at 10 µM was -6.24%.
In the case of `CCNC(=O)CN(CC)C(=O)c1csc(Cc2ccccc2F)n1`, the cytotoxicity at 10 µM turned out to be 7.6%.
`COCc1ccc(CN[C@H]2C[C@@H](Cc3cc(CCO)on3)C2(C)C)o1`: the cytotoxicity at 10 µM is -1.68%.
As to `CSc1ccccc1CCC1CCS(=O)(=O)C1` (stereo unspecified), the cytotoxicity at 10 µM was 3.75%.
The same measure for `CC(C)CCn1[nH]c(CNc2ccc(F)cc2)nc1=O`: 11.3%.
As to `O=C(N[C@@H]1CN(Cc2cccs2)[C@@H]2CCCO[C@@H]21)c1cscn1`, the cytotoxicity at 10 µM is -4.6%.
The same measure for `O=S(=O)(C/C=C/c1ccccc1)Cc1nc(C2CC2)no1`: -12.4%.
In the case of `Cc1cnc(-c2cccc(-c3ccn(CCCO)n3)c2)nc1N(C)C`, the cytotoxicity at 10 µM was -7.6%.
Regarding `COCC(=O)N1C[C@H](N(C)Cc2cncnc2)[C@H]2OCCC[C@H]21`, the cytotoxicity at 10 µM was -99.2%.
As for `CC(C)N1CCCCC1c1cc(CO)[nH]n1` (stereo unspecified), the cytotoxicity at 10 µM amounted to 4.61%.
Consider `Cc1cc(CCC(=O)NCc2ncc[nH]2)ccc1Br`, for which the cytotoxicity at 10 µM is -18.1%.
Consider `COC(=O)N1CCCC(C(=O)N(C)C)C1` (stereo unspecified), for which the cytotoxicity at 10 µM was -5.87%.
As to `COc1cc(N2CCn3cc(CNc4ccccn4)nc3C2)ncn1`, the cytotoxicity at 10 µM worked out at 13.1%.
Regarding `FC(F)(F)c1ccc(-c2cnc(C3CCCN3)cn2)cc1` (stereo unspecified), the cytotoxicity at 10 µM was -1.12%.
To `CN(C)CC(=O)N1C[C@@H]2CC[C@H](Oc3ccccc3Cl)[C@@H]2C1` belongs 3.22%; to `CC(C)n1ccnc1Cn1ccc2ncccc2c1=O`, -4.65%; to `COc1ccccc1CC1CCCN(CC(=O)NC2CC2)C1` (stereo unspecified), 6.75%.
`O=C(NC1CC1)C1=CC2(CCN(CC3CC3)CC2)c2ccccc21`: the cytotoxicity at 10 µM came to 3.11%.
As to `Cc1cc(N)n(-c2ccc3nnc(C)n3n2)n1`, the cytotoxicity at 10 µM turned out to be 5.89%.
Regarding `O=C(O)[C@]12CCCN(C3CCOC3)C[C@H]1CN(c1ncccn1)C2` (stereo partly specified), the cytotoxicity at 10 µM is -97.4%.
As for `O=C([C@@H]1C[C@@H]2CCN(Cc3ccco3)C[C@H]2O1)N1CCCO1`, the cytotoxicity at 10 µM was determined as 4.78%.
To `CCOC(=O)NCCC(=O)NCc1ccc(Oc2ccc(F)cc2)nc1` belongs -18.9%; to `Cn1cnnc1S(=O)(=O)C1CCN(C(=O)c2ccco2)CC1`, -2.28%; to `Cc1nnc(N(CCC#N)CCC#N)s1`, -0.402%.
Take `CCN(Cc1ccncc1)S(C)(=O)=O`: the cytotoxicity at 10 µM amounted to 14.4%.
The same measure for `O=C(Cn1cc(-c2ccccc2)cn1)NC(C1CC1)C1CC1`: -5%.
On to `O=C(c1cccc(-c2ncc[nH]2)c1)N1CC[C@H](CO)[C@@H](O)C1`, for which the cytotoxicity at 10 µM is -0.462%.
Take `O=C(c1cnccn1)N1CCc2onc(CN3CCOCC3)c2C1`: the cytotoxicity at 10 µM was found to be 9.47%.
To `CN(Cc1cc2n(n1)CCNC2)Cc1n[nH]c2c1CCCCC2` belongs -6.32%.
`CC(=O)Nc1ccc(-n2cncn2)c(F)c1`: the cytotoxicity at 10 µM is -11.3%.
Take `COCc1n[nH]/c(=N/C(=O)COc2cnc(C)cc2O)s1`: the cytotoxicity at 10 µM came out at 5.84%.
